# In ChEMBL document CHEMBL3120102, “Structure-based design, synthesis and biological evaluation of novel anthra[1,2-d]imidazole-6,11-dione homologues as potential antitumor agents” (2013):
# Legend:
# [1] = test system: BT-549; experiment: Cytotoxicity against human BT549 cells assessed as growth inhibition after 48 hrs by SRB assay; type: functional; conditions: for GI50 / TGI / LC50 (concentration killing 50% of cells): BT-549, 48 h
# Outline: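 NCI 60-cell-line five-dose screen at […]. Drug exposure was 48 h, followed by sulforhodamine B protein staining. GI50, TGI and LC50 were calculated against a time-zero control and untreated plates, with dose–response curves plotted from log10 concentration.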
# [2] = test system: NCI-H322M; experiment: Cytotoxicity against human NCI-H322M cells assessed as growth inhibition after 48 hrs by SRB assay; type: functional
# Outline: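 NCI 60-cell-line screen, five-dose stage: each cell line exposed for 48 h to five concentrations spanning five log steps; cellular protein measured by sulforhodamine B colorimetry. A time-zero cell control and plates without drug are used to derive GI50, TGI and LC50 from log-concentration dose-response curves.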
# [3] = test system: T47D; experiment: Cytotoxicity against human T47D cells assessed as cell growth at 10 uM after 48 hrs by SRB assay; type: functional; conditions: read-out: Activity
# Outline: (§1)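 First stage of the NCI 60 human tumour cell line screen, with each compound tested at a single dose of 10. Cellular protein measured by sulforhodamine B colorimetry after 48 h drug exposure. Growth is calculated against a time-zero cell control and against plates not exposed to drug.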
# [4] = test system: BT-549; experiment: Cytotoxicity against human BT549 cells assessed as cell growth at 10 uM after 48 hrs by SRB assay; type: functional; conditions: BT-549, 48 h, read-out: Activity
# Outline: (§2)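 NCI 60-cell-line screen, first stage: compound at a single dose of […] (unit as printed) for 48 h. Cellular protein was measured by sulforhodamine B colorimetry. Growth was determined using a time-zero cell control and plates not exposed to drug.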
# [5] = test system: MDA-MB-231; experiment: Cytotoxicity against human MDA-MB-231 cells assessed as cell growth at 10 uM after 48 hrs by SRB assay; type: functional; conditions: MDA-MB-231, 48 h, read-out: Activity
# Outline: (§3)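 First stage of the NCI 60 human tumour cell line screen: a single dose is tested against every line. Cell growth is read as cellular protein by sulforhodamine B colorimetry after 48 h of drug exposure, with reference to a time-zero control and to untreated plates.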
# [6] = test system: TK-10; experiment: Cytotoxicity against human TK10 cells assessed as cell growth at 10 uM after 48 hrs by SRB assay; type: functional; conditions: TK-10, 48 h, read-out: Activity; outline: as §1
# [7] = test system: ACHN; experiment: Cytotoxicity against human ACHN cells assessed as cell growth at 10 uM after 48 hrs by SRB assay; type: functional; conditions: read-out: Activity
# [8] = Cytotoxicity against human NCI-ADR-RES cells assessed as cell growth at 10 uM after 48 hrs by SRB assay; type: functional; conditions: read-out: Activity; outline: as §3
# [9] = test system: OVCAR-8; experiment: Cytotoxicity against human OVCAR8 cells assessed as cell growth at 10 uM after 48 hrs by SRB assay; type: functional; conditions: OVCAR-8, 48 h, read-out: Activity; outline: as §3
# [10] = test system: SK-MEL-28; experiment: Cytotoxicity against human SK-MEL-28 cells assessed as cell growth at 10 uM after 48 hrs by SRB assay; type: functional; conditions: SK-MEL-28, 48 h, read-out: Activity; outline: as §3
# [11] = test system: M14; experiment: Cytotoxicity against human M14 cells assessed as cell growth at 10 uM after 48 hrs by SRB assay; type: functional; conditions: M14, 48 h, read-out: Activity; outline: as §2
# [12] = test system: LOX IMVI; experiment: Cytotoxicity against human LOXIMVI cells assessed as cell growth at 10 uM after 48 hrs by SRB assay; type: functional; conditions: read-out: Activity; outline: as §2
# [13] = test system: SNB-75; experiment: Cytotoxicity against human SNB75 cells assessed as cell growth at 10 uM after 48 hrs by SRB assay; type: functional; conditions: SNB-75, 48 h, read-out: Activity; outline: as §1
# [14] = test system: SNB-19; experiment: Cytotoxicity against human SNB19 cells assessed as cell growth at 10 uM after 48 hrs by SRB assay; type: functional; conditions: SNB-19, 48 h, read-out: Activity; outline: as §1
# [15] = test system: SF-295; experiment: Cytotoxicity against human SF295 cells assessed as cell growth at 10 uM after 48 hrs by SRB assay; type: functional; conditions: SF-295, 48 h, read-out: Activity; outline: as §3
# [16] = test system: SW-620; experiment: Cytotoxicity against human SW620 cells assessed as cell growth at 10 uM after 48 hrs by SRB assay; type: functional; conditions: SW-620, 48 h, read-out: Activity; outline: as §1
# [17] = test system: COLO 205; experiment: Cytotoxicity against human COLO205 cells assessed as cell growth at 10 uM after 48 hrs by SRB assay; type: functional; conditions: COLO 205, 48 h, read-out: Activity
# [18] = test system: NCI-H522; experiment: Cytotoxicity against human NCI-H522 cells assessed as cell growth at 10 uM after 48 hrs by SRB assay; type: functional; conditions: NCI-H522, 48 h, read-out: Activity; outline: as §3
# [19] = test system: NCI-H322M; experiment: Cytotoxicity against human NCI-H322M cells assessed as cell growth at 10 uM after 48 hrs by SRB assay; type: functional; conditions: read-out: Activity; outline: as §3
# [20] = test system: NCI-H23; experiment: Cytotoxicity against human NCI-H23 cells assessed as cell growth at 10 uM after 48 hrs by SRB assay; type: functional; conditions: NCI-H23, 48 h, read-out: Activity; outline: as §3
# [21] = test system: NCI-H226; experiment: Cytotoxicity against human NCI-H226 cells assessed as cell growth at 10 uM after 48 hrs by SRB assay; type: functional; conditions: NCI-H226, 48 h, read-out: Activity; outline: as §3
# [22] = test system: HOP-62; experiment: Cytotoxicity against human HOP62 cells assessed as cell growth at 10 uM after 48 hrs by SRB assay; type: functional; conditions: HOP-62, 48 h, read-out: Activity; outline: as §2
# [23] = test system: A549; experiment: Cytotoxicity against human A549 cells assessed as cell growth at 10 uM after 48 hrs by SRB assay; type: functional; conditions: A549, 48 h, read-out: Activity
# [24] = target: Telomerase reverse transcriptase (Homo sapiens) (UniProt O14746); experiment: Inhibition of human tert transcriptional activity assessed as SEAP activity at 10 uM after 24 hrs by SEAP reporter assay; design: scale not given: the % may be the effect or the level left
# Chain of Telomerase reverse transcriptase (Homo sapiens) (O14746 whole entry): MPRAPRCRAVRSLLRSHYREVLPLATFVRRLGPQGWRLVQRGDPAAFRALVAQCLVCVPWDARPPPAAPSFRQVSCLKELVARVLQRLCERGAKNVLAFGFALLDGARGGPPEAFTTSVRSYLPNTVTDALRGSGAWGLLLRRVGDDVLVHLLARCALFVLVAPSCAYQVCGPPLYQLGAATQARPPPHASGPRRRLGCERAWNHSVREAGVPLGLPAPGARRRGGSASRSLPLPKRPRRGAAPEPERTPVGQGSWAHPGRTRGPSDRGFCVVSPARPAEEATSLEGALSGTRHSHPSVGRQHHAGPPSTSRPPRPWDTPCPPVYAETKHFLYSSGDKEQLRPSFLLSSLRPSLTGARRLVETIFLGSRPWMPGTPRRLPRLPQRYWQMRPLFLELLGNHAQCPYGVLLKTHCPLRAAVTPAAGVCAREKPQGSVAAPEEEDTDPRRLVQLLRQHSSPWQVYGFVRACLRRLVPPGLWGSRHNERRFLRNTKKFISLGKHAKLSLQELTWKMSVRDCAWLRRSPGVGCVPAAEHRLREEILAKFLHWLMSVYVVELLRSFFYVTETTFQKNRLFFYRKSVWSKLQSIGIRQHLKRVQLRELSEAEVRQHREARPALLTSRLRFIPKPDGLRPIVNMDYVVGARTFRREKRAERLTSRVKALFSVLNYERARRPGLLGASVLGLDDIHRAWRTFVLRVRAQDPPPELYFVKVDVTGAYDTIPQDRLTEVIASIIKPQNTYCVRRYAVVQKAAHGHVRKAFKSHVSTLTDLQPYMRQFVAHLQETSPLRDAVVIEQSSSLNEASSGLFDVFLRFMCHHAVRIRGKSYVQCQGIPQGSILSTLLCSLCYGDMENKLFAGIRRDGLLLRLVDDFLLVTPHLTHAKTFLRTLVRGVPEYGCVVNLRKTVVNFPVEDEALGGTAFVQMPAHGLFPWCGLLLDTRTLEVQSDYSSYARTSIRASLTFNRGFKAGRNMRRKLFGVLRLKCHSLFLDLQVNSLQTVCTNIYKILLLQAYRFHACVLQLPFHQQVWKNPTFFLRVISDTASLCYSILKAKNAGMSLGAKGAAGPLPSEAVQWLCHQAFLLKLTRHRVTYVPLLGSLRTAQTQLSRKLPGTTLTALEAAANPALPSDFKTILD
# Outline: (§4)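 Reporter assay for hTERT transcriptional activity using secreted alkaline phosphatase. About 2 × 10³ cells per well were grown for 24 h at 37 °C, then given fresh medium. Buffer was added to the medium: 2 M diethanolamine, 1 mM MgCl2 and 20 mM L-homoarginine. p-Nitrophenyl phosphate was added to 12 mM final. The rate of absorbance increase was read at 405 nm.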
# [25] = target: Telomerase reverse transcriptase (Homo sapiens) (UniProt O14746); experiment: Inhibition of human tert transcriptional activity assessed as SEAP activity at 1 uM after 24 hrs by SEAP reporter assay; design: scale not given: the % may be the effect or the level left; outline: as §4
# [26] = Cytotoxicity against human H1299 cells assessed as cell viability at 100 uM after 48 hrs by MTT assay; type: functional; conditions: NCI-H1299, 48 h, read-out: Activity
# Outline: (§5)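 About 2×10³ H1299 cells per well were grown for 24 h at 37 °C in 5% CO2. Compound was dissolved in DMSO immediately before use, diluted in complete medium and left on cells for 48 h. MTT was then added for 4 h at 37 °C, followed by SDS/DMF lysis buffer for 16 h at 37 °C. Absorbance was read at 550 nm.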
# [27] = Cytotoxicity against human H1299 cells assessed as cell viability at 10 uM after 48 hrs by MTT assay; type: functional; conditions: NCI-H1299, 48 h, read-out: Activity; outline: as §5
# [28] = Cytotoxicity against human H1299 cells assessed as cell viability at 1 uM after 48 hrs by MTT assay; type: functional; conditions: NCI-H1299, 48 h, read-out: Activity; outline: as §5
Compound,growth inhibition (GI) [1],GI50 [1] [µM],TGI [1] [µM],TGI [2] [µM],growth inhibition (GI) [2],growth at 10 µM [3] [%],growth at 10 µM [4] [%],growth at 10 µM [5] [%],growth at 10 µM [6] [%],growth at 10 µM [7] [%],growth at 10 µM [8] [%],growth at 10 µM [9] [%],growth at 10 µM [10] [%],growth at 10 µM [11] [%],growth at 10 µM [12] [%],growth at 10 µM [13] [%],growth at 10 µM [14] [%],growth at 10 µM [15] [%],growth at 10 µM [16] [%],growth at 10 µM [17] [%],also measured
CN(C)CCCSc1nc2ccc3c(c2[nH]1)C(=O)c1ccccc1C3=O,Dose-dependent effect,9.13,21.8,20.6,Dose-dependent effect,45.8,75.8,56.2,31.7,24.3,54.3,61.9,102,77.3,28.6,50.5,79.7,76,26.4,62,GI50 [2]: 0.72 µM; growth at 10 µM [18]: 69.3%; growth at 10 µM [19]: 70.8%; growth at 10 µM [20]: 53.8%; growth at 10 µM [21]: 74.1%; growth at 10 µM [22]: 52%; growth at 10 µM [23]: 51.6%; Activity [24]: 86%; Activity [25]: 100%; viability at 100 µM [26]: 22%; viability at 10 µM [27]: 79%; viability at 1 µM [28]: 108%
O=C1c2ccccc2C(=O)c2c1ccc1nc(SCCN3CCCC3)[nH]c21,Dose-dependent effect,12.5,26.4,21.4,Dose-dependent effect,83.1,78.6,63.5,36.9,34.6,53.7,49.4,100,70.9,11.9,81.8,60.5,76.9,22.8,17.1,LC50 (concentration killing 50% of cells) [1]: 55.8 µM; growth at 10 µM [18]: 81.5%; growth at 10 µM [19]: 73.2%; growth at 10 µM [20]: 66.9%; growth at 10 µM [21]: 88.1%; growth at 10 µM [22]: 73.7%; growth at 10 µM [23]: 35.5%; Activity [24]: 98%; Activity [25]: 102%; viability at 100 µM [26]: 21%; viability at 10 µM [27]: 89%; viability at 1 µM [28]: 90%
CCCSc1nc2ccc3c(c2[nH]1)C(=O)c1ccccc1C3=O,Dose-dependent effect,33.4,> 100,> 100,Dose-dependent effect,53.7,76,26.4,35.5,27.2,50.2,44.7,92.6,90,62.6,-9.55,92,37.2,104,103,LC50 (concentration killing 50% of cells) [1]: > 100 µM; GI50 [2]: > 100 µM; LC50 (concentration killing 50% of cells relative to time zero) [2]: > 100 µM; growth at 10 µM [18]: 72.4%; growth at 10 µM [19]: 76%; growth at 10 µM [20]: 69.8%; growth at 10 µM [21]: 50.2%; growth at 10 µM [22]: 59.1%; growth at 10 µM [23]: 59.1%; Activity [24]: 94%; Activity [25]: 103%; viability at 100 µM [26]: 12%; viability at 10 µM [27]: 78%; viability at 1 µM [28]: 91%
